Measurements reported in ChEMBL document CHEMBL4004783, “Penicisulfuranols A-F, Alkaloids from the Mangrove Endophytic Fungus Penicillium janthinellum HDN13-309” (J Nat Prod, 2017).
Counter-ions that a name gives are not always drawn.

How the values were obtained:
HL-60 = assay: Cytotoxicity against human HL60 cells assessed as reduction in cell viability by MTT assay; format: functional, cell-based
Method in brief: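 HL-60 human promyelocytic leukemia cells; viability read by MTT method; IC50 values reported.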

HeLa = assay: Cytotoxicity against human HeLa cells assessed as reduction in cell viability by SRB assay; format: functional, cell-based
Method in brief: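 HeLa human cervical carcinoma cells; cell growth read by sulforhodamine B (SRB) method; IC50 values reported.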

Compound | IC50 (HL-60) | IC50 (HeLa)
COc1ccc2c(c1OC)O[C@]1(C(=O)N3O[C@H]4[C@H](O)C=C[C@@H](O)[C@@]4(O)C[C@@]3(SC)C(=O)N1C)[C@@H]2SC | > 30000 nM | > 30000 nM
COc1ccc2c(c1OC)O[C@]13C(=O)N4O[C@H]5[C@H](O)C=C[C@@H](O)[C@@]5(O)C[C@@]4(SSS[C@H]21)C(=O)N3C | 1200 nM | 300 nM
COc1ccc2c(c1OC)O[C@]13C(=O)N4O[C@H]5[C@H](O)C=C[C@@H](Cl)[C@@]5(O)C[C@@]4(SS[C@H]21)C(=O)N3C | 100 nM | 500 nM
COc1ccc2c(c1OC)O[C@]1(C(=O)N3O[C@H]4[C@H](O)C=C[C@@H](Cl)[C@@]4(O)C[C@@]3(SC)C(=O)N1C)[C@@H]2SC | > 30000 nM | > 30000 nM
COc1ccc2c(c1OC)O[C@]13C(=O)N4O[C@H]5[C@H](O)C=C[C@@H](O)[C@@]5(O)C[C@@]4(SS[C@H]21)C(=O)N3C | 1600 nM | 3900 nM
COc1cccc2c1O[C@]1(C(=O)N3O[C@H]4[C@H](O)C=C[C@@H](O)[C@@]4(O)C[C@@]3(SC)C(=O)N1C)[C@@H]2SC | > 30000 nM | > 30000 nM
COc1cccc2c1C(=O)c1c(O)c3c(c(O)c1C2=O)C[C@@](O)(C(=O)CO)C[C@@H]3O[C@H]1C[C@H](N)[C@H](O)[C@H](C)O1 [DOXORUBICIN HYDROCHLORIDE] |  | 500 nM
